# Measurements taken from ChEMBL document CHEMBL1138386, “Discovery of potent and selective PKC-theta inhibitors” (Bioorg Med Chem Lett, 2007).
# Assays:
# [1] = biological target: T1, Protein kinase C theta type (Homo sapiens, UniProt Q04759); experiment: Inhibition of PKCtheta by FP assay
# Procedure, shortened: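 Recombinant PKC-θ, […], in 20 mM Hepes pH 7.6 with 0.1 mM CaCl2, 10 mM MgCl2, 0.01% Chaps, TCEP, Na orthovanadate and protease inhibitor cocktail. Enzyme pre-incubated with compound dilutions for 10 min at rt. Phosphopeptide read by competition FP using fluorescein-labelled phosphopeptide tracer and anti-phosphoserine antibody in quench buffer.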
# Cytochrome P450 3A4 [2] = biological target: T2, Cytochrome P450 3A4 (Homo sapiens, UniProt P08684); experiment: Inhibition of CYP3A4 in presence of BQ substrate; assay type: ADME
# [3] = Permeability across Caco-2 cells from basolateral to apical side; assay type: ADME, cell-based; conditions: human, read-out: permeability
# [4] = Stability in human liver microsomes; assay type: ADME, Microsome
# Cytochrome P450 2D6 = Cytochrome P450 2D6 (Homo sapiens, UniProt P10635); experiment: Inhibition of CYP2D6; assay type: ADME
# Cytochrome P450 3A4 [5] = biological target: T2, Cytochrome P450 3A4; experiment: Inhibition of CYP3A4 in presence of BFC substrate; assay type: ADME
# [6] = Permeability across Caco-2 cells from apical to basolateral side; assay type: ADME, cell-based; conditions: human, read-out: permeability
# T-cell = experiment: Inhibition of IL2 production in […]-stimulated human CD4+ T cells; assay type: functional, cell-based; conditions: in the assay text read “anti-CD3/anti-CD28” for “anti-CD3/anti-CD8”
# Procedure, shortened: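 Human CD4+ T cells isolated from whole blood by positive selection. Cells activated through TCR and CD28 with anti-CD3 and anti-CD28 mAbs. 50,000 cells/well exposed to compound dilutions at 0.125% DMSO final, or DMSO alone, overnight at 37 °C. Supernatant IL-2 measured by ELISA after 1:10 dilution.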
# Cytochrome P450 2C9 = Cytochrome P450 2C9 (Homo sapiens, UniProt P11712); experiment: Inhibition of CYP2C9; assay type: ADME
# [7] = biological target: T1, Protein kinase C theta type; experiment: Inhibition of PKCtheta in presence of 50 uM ATP
# [8] = biological target: T1, Protein kinase C theta type; experiment: Inhibition of PKCtheta in presence of 100 uM ATP
# Sequence of Cytochrome P450 2D6 (P10635 whole entry): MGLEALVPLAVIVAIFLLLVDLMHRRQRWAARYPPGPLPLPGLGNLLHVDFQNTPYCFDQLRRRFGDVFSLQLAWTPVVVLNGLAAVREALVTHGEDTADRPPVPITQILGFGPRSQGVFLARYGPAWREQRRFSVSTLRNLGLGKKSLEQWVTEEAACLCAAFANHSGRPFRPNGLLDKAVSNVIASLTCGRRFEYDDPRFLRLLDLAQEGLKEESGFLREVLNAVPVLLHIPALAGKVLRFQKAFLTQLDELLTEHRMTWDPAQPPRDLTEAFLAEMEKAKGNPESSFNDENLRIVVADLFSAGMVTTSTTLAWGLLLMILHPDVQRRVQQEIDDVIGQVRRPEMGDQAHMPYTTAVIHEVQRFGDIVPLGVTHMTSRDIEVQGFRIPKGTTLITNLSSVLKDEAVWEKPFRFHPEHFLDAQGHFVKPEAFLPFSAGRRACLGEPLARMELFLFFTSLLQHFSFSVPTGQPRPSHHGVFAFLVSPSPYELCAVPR
# T1 sequence (Q04759 whole entry): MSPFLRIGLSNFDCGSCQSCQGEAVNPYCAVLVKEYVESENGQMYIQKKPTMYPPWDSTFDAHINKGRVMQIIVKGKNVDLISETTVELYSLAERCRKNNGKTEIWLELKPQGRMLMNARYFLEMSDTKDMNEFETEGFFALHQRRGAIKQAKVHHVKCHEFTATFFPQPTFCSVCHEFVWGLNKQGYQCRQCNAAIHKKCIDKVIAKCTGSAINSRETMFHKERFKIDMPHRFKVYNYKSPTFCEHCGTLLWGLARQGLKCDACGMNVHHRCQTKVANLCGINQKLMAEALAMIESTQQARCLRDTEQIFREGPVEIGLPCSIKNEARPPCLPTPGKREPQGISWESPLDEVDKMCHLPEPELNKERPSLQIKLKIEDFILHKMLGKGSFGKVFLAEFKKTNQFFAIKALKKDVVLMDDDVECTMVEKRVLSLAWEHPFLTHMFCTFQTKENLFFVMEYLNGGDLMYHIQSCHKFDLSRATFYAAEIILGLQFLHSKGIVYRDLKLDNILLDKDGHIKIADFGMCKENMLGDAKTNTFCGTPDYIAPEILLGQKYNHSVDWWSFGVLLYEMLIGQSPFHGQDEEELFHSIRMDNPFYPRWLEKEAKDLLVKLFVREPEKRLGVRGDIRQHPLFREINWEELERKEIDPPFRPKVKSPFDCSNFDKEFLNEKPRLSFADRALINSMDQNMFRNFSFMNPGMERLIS
# T2 sequence (P08684 whole entry): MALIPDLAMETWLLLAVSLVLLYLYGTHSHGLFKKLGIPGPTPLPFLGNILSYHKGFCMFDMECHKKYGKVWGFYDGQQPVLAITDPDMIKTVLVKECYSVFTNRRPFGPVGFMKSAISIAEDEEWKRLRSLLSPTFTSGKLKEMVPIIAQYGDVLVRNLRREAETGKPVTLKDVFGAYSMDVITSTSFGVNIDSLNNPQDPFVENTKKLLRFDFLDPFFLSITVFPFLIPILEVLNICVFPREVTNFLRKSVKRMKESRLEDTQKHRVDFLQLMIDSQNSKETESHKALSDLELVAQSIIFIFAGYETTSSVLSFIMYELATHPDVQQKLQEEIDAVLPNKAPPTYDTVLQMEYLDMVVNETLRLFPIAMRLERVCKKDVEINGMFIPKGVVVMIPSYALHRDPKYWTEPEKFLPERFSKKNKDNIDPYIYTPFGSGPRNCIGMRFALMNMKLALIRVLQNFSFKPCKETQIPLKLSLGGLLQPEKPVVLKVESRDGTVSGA
# Sequence of Cytochrome P450 2C9 (P11712 whole entry): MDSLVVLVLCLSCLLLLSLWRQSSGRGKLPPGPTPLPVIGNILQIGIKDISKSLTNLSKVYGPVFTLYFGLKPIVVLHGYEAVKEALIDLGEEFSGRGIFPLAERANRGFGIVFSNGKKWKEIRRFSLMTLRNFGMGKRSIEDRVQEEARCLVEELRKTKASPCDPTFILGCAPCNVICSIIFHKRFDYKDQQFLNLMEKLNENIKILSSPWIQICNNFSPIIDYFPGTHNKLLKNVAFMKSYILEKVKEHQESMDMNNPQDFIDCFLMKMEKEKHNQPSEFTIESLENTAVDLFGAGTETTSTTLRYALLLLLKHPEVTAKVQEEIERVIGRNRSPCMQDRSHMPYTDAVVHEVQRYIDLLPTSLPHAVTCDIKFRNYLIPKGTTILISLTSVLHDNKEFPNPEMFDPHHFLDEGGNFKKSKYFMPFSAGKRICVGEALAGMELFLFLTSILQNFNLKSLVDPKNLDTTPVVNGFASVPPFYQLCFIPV
SMILES,IC50 [1] [nM],also measured
NCC1CCC(CNc2nc(NCc3cccc(F)c3)ncc2[N+](=O)[O-])CC1 (stereo unspecified),83,–
Cc1ccc(C)c(CNc2ncc([N+](=O)[O-])c(NCC3CCC(CN)CC3)n2)c1 (stereo unspecified),910,–
NCC1CCC(CNc2nc(NCc3ccc(F)cc3)ncc2[N+](=O)[O-])CC1 (stereo unspecified),210,–
COc1ccc(CNc2ncc([N+](=O)[O-])c(NCC3CCC(CN)CC3)n2)cc1 (stereo unspecified),12000,–
NCC1CCC(CNc2nc(NCc3ccc(F)cc3F)ncc2[N+](=O)[O-])CC1 (stereo unspecified),100,–
NCC1CCC(CNc2nc(NC(=O)c3ccccc3Br)ncc2[N+](=O)[O-])CC1 (stereo unspecified),2200,–
O=[N+]([O-])c1cnc(NCc2ccccc2Cl)nc1NCC1CCNCC1,90,IC50 (Cytochrome P450 3A4 [2]): > 30000 nM; Papp B→A [3]: 10.6 ×10⁻⁶ cm/s; half-life [4]: 66 min; IC50 (Cytochrome P450 2D6): > 30000 nM; IC50 (Cytochrome P450 3A4 [5]): 28000 nM; Papp A→B [6]: 8.1 ×10⁻⁶ cm/s; IC50 (T-cell): 720 nM; IC50 (Cytochrome P450 2C9): 17600 nM
CC(C)(Nc1ncc([N+](=O)[O-])c(NCC2CCC(CN)CC2)n1)c1ccccc1 (stereo unspecified),2500,–
C[C@H](Nc1ncc([N+](=O)[O-])c(NCC2CCC(CN)CC2)n1)c1ccccc1 (stereo partly specified),3700,–
NCCCCCNc1nc(NCc2ccccc2Cl)ncc1[N+](=O)[O-],450,–
NCCCCCCCNc1nc(NCc2ccccc2Cl)ncc1[N+](=O)[O-],110,–
NCC1CCC(CNc2nc(N[C@H]3CCc4ccccc43)ncc2[N+](=O)[O-])CC1 (stereo partly specified),4400,–
NCC1CCC(CNc2nc(N[C@@H]3CCc4ccccc43)ncc2[N+](=O)[O-])CC1 (stereo partly specified),460,–
NCC1CCC(CNc2nc(NCc3ccc(Cl)cc3)ncc2[N+](=O)[O-])CC1 (stereo unspecified),170,–
Cc1ccccc1CCNc1ncc([N+](=O)[O-])c(NCC2CCC(CN)CC2)n1 (stereo unspecified),180,–
NCC1CCC(CNc2nc(NCCc3ccccc3F)ncc2[N+](=O)[O-])CC1 (stereo unspecified),130,–
NCC1CCC(CNc2nc(Nc3cc(Cl)cc(Cl)c3)ncc2C(F)(F)F)CC1 (stereo unspecified),4200,–
NCC1CCC(CNc2nc(Nc3cccc(Cl)c3)ncc2C(F)(F)F)CC1 (stereo unspecified),640,–

SMILES,IC50 [1] [nM],also measured
NCC1CCC(CNc2nc(NCCc3ccc(F)cc3)ncc2[N+](=O)[O-])CC1 (stereo unspecified),77,–
NCC1CCC(CNc2nc(NCc3ccccc3)ncc2[N+](=O)[O-])CC1 (stereo unspecified),500,–
NCC1CCC(CNc2nc(NCCc3ccccc3)ncc2[N+](=O)[O-])CC1 (stereo unspecified),94,–
NCC1CCC(CNc2nc(NCCCCc3ccccc3)ncc2[N+](=O)[O-])CC1 (stereo unspecified),90,–
NCc1ccc(CNc2nc(NCc3ccccc3Cl)ncc2[N+](=O)[O-])cc1,160,–
NCc1cccc(CNc2nc(NCc3ccccc3Cl)ncc2[N+](=O)[O-])c1,200,–
NCCCNc1nc(NCc2ccccc2Cl)ncc1[N+](=O)[O-],> 10000,–
C[C@@H](Nc1ncc([N+](=O)[O-])c(NCC2CCC(CN)CC2)n1)c1ccccc1 (stereo partly specified),5700,–
NCC1CCC(CNc2nc(Nc3cc(Cl)cc(Cl)c3)ncc2[N+](=O)[O-])CC1 (stereo unspecified),680,–
NCC1CCC(CNc2nc(NCc3cc(Cl)cc(Cl)c3)ncc2[N+](=O)[O-])CC1 (stereo unspecified),400,–
COc1cc(CNc2ncc([N+](=O)[O-])c(NCC3CCC(CN)CC3)n2)cc(OC)c1 (stereo unspecified),1500,–
COc1cccc(CNc2ncc([N+](=O)[O-])c(NCC3CCC(CN)CC3)n2)c1 (stereo unspecified),210,–
NCC1CCC(CNc2nc(Nc3cccc(Cl)c3)ncc2[N+](=O)[O-])CC1 (stereo unspecified),60,–
NCC1CCC(CNc2nc(NCCCc3ccccc3)ncc2[N+](=O)[O-])CC1 (stereo unspecified),270,–
O=[N+]([O-])c1cnc(NCc2ccccc2Cl)nc1NCC1CCCCC1,> 10000,–
CC(=O)NCC1CCC(CNc2nc(NCc3ccccc3Cl)ncc2[N+](=O)[O-])CC1 (stereo unspecified),> 10000,–
NCC1CCC(CNc2nc(NCc3cccc(Cl)c3)ncc2[N+](=O)[O-])CC1 (stereo unspecified),85,–

# The next compounds have a lower IC50 [1] than those just listed; values first:
IC50 [1] [nM],SMILES,also measured
22,NCC1CCC(CNc2nc(NCc3cccc(F)c3F)ncc2[N+](=O)[O-])CC1 (stereo unspecified),–
13,Cc1cccc(CNc2ncc([N+](=O)[O-])c(NCC3CCC(CN)CC3)n2)c1C (stereo unspecified),–
15,NCC1CCC(CNc2nc(NCc3ccccc3C(F)F)ncc2[N+](=O)[O-])CC1 (stereo unspecified),–
18,NC[C@H]1CC[C@@H](CNc2nc(NCc3ccccc3Cl)ncc2[N+](=O)[O-])CC1,–
54,CN(C)CC1CCC(CNc2nc(NCc3ccccc3Cl)ncc2[N+](=O)[O-])CC1 (stereo unspecified),IC50 (Cytochrome P450 3A4 [2]): 13000 nM; Papp B→A [3]: 10.2 ×10⁻⁶ cm/s; half-life [4]: 40 min; IC50 (Cytochrome P450 2D6): 1700 nM; IC50 (Cytochrome P450 3A4 [5]): 1700 nM; Papp A→B [6]: 10.6 ×10⁻⁶ cm/s; IC50 (T-cell): 190 nM; IC50 (Cytochrome P450 2C9): 8400 nM
6,NCC1CCC(CNc2nc(NCc3ccccc3SC(F)(F)F)ncc2[N+](=O)[O-])CC1 (stereo unspecified),–
5,NCC1CCC(CNc2nc(NCc3ccccc3Br)ncc2[N+](=O)[O-])CC1 (stereo unspecified),–
39,NCC1CCC(CNc2nc(NCc3ccccc3-c3ccccc3)ncc2[N+](=O)[O-])CC1 (stereo unspecified),–
42,NCC1CCC(CNc2nc(NCc3c(F)cccc3F)ncc2[N+](=O)[O-])CC1 (stereo unspecified),–
8,NCC1CCC(CNc2nc(NCc3cccc(Cl)c3Cl)ncc2[N+](=O)[O-])CC1 (stereo unspecified),–
27,NCC1CCC(CNc2nc(NCc3ccc(Cl)cc3Cl)ncc2[N+](=O)[O-])CC1 (stereo unspecified),–
3,NCC1CCCC(CNc2nc(NCc3ccccc3Cl)ncc2[N+](=O)[O-])C1 (stereo unspecified),–
7,NCC1CCC(CNc2nc(NCc3cc(Cl)ccc3Cl)ncc2[N+](=O)[O-])CC1 (stereo unspecified),–
46,Cc1c(Cl)cccc1CNc1ncc([N+](=O)[O-])c(NCC2CCC(CN)CC2)n1 (stereo unspecified),–
46,NCC1CCC(CNc2nc(NCc3ccccc3Cl)ncc2[N+](=O)[O-])CC1 (stereo unspecified),IC50 (Cytochrome P450 3A4 [2]): 1400 nM; IC50 [7]: 290 nM; Papp B→A [3]: 6.9 ×10⁻⁶ cm/s; half-life [4]: 48 min; IC50 (Cytochrome P450 2D6): 4300 nM; IC50 (Cytochrome P450 3A4 [5]): 700 nM; Papp A→B [6]: 4 ×10⁻⁶ cm/s; IC50 (T-cell): 84 nM; IC50 [8]: 630 nM; IC50 (Cytochrome P450 2C9): 1000 nM
31,NCC1CCC(CNc2nc(NC3Cc4ccccc4C3)ncc2[N+](=O)[O-])CC1 (stereo unspecified),–
12,NCC1CCC(CNc2nc(NCc3ccccc3C(F)(F)F)ncc2[N+](=O)[O-])CC1 (stereo unspecified),–
18,NCC1CCC(CNc2nc(NCc3ccccc3OC(F)(F)F)ncc2[N+](=O)[O-])CC1 (stereo unspecified),–
54,NCC1CCC(CNc2nc(NCCc3cccc(F)c3)ncc2[N+](=O)[O-])CC1 (stereo unspecified),–
5,CSc1ccccc1CNc1ncc([N+](=O)[O-])c(NCC2CCC(CN)CC2)n1 (stereo unspecified),IC50 (Cytochrome P450 3A4 [2]): > 30000 nM; Papp B→A [3]: 1.9 ×10⁻⁶ cm/s; half-life [4]: 65 min; IC50 (Cytochrome P450 2D6): 4700 nM; IC50 (Cytochrome P450 3A4 [5]): 6900 nM; Papp A→B [6]: 1.6 ×10⁻⁶ cm/s; IC50 (T-cell): 140 nM; IC50 (Cytochrome P450 2C9): 1400 nM
48,NCC1CCC(CNc2nc(NCc3ccccc3F)ncc2[N+](=O)[O-])CC1 (stereo unspecified),–
17,COc1ccccc1CNc1ncc([N+](=O)[O-])c(NCC2CCC(CN)CC2)n1 (stereo unspecified),–
29,NC[C@H]1CC[C@H](CNc2nc(NCc3ccccc3Cl)ncc2[N+](=O)[O-])CC1,–
35,NCC1CCC(CNc2nc(NCc3cc(F)ccc3F)ncc2[N+](=O)[O-])CC1 (stereo unspecified),–
11,NCC1CCC(CNc2nc(NCc3ccccc3[N+](=O)[O-])ncc2[N+](=O)[O-])CC1 (stereo unspecified),–
34,Cc1ccccc1CNc1ncc([N+](=O)[O-])c(NCC2CCC(CN)CC2)n1 (stereo unspecified),–
39,Cc1cccc(CNc2ncc([N+](=O)[O-])c(NCC3CCC(CN)CC3)n2)c1 (stereo unspecified),–
